# Residue numbers refer to the chain shown, from its start. Entries after “also recorded” stand apart in the source; their conditions may differ.
# How the values were obtained:
# Type in all cases: cell-based
# [1] = target: T1, rP2X7 triple mutant (R125A/Q143A/I214A) (Rattus norvegicus, UniProt Q64663, I214A/Q143A/R125A); experiment: TEVC efficacy experiments, triple mutant rP2X7 in oocytes; conditions: identical concentrations
# T1 sequence (Q64663 1-595 R125A/Q143A/I214A): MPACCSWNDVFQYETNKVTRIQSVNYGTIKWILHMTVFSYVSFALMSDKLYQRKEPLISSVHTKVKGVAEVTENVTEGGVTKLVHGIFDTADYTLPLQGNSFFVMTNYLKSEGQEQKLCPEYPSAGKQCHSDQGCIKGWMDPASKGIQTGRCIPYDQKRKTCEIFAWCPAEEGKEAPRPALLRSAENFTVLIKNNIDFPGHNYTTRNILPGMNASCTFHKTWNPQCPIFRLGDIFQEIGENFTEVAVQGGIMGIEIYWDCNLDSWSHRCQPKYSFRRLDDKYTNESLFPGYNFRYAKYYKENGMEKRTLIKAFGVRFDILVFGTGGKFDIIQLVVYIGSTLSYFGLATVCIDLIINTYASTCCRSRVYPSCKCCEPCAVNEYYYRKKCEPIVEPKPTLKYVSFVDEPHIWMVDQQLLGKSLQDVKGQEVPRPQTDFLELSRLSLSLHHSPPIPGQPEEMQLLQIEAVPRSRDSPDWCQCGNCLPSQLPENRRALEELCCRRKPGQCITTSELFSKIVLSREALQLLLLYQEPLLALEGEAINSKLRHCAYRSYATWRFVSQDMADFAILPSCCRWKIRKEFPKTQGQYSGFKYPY
# Outline: (§1)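 Oocytes expressing rP2X7 (~20 h after mRNA injection), TEVC in pH 7.4 HEPES/flufenamic acid buffer. Each oocyte first received 100 µM ATP as the normalization reference, then sequentially 50 µM ATP, 50 µM BzATP, 100 µM ATP and 100 µM BzATP, with buffer washout to baseline between applications. Normalized currents are from triplicates per concentration per construct; mean ± SD.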
# wild-type rP2X7 = target: T2, wild-type rP2X7 (Rattus norvegicus, UniProt Q64663); experiment: TEVC efficacy experiments, wild-type rP2X7 in oocytes; conditions: WT rP2X7, identical concentrations of ATP and BzATP
# T2 sequence (Q64663 1-595): T1 sequence (Q64663 1-595 R125A/Q143A/I214A) with A125R, A143Q, A214I
# Outline: as §1
# rP2X7-R125A/Q143A/I214A = target: T3, rP2X7-R125A/Q143A/I214A (Rattus norvegicus, UniProt Q64663, I214A/Q143A/R125A); experiment: TEVC deactivation time; conditions: after 100 μM ATP or 100 μM BzATP
# T3 sequence (Q64663 1-595 R125A/Q143A/I214A): T1 sequence (Q64663 1-595 R125A/Q143A/I214A)
# Outline: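 Triple-mutant rP2X7 was expressed ~20 h in Xenopus oocytes (50 nL of 10 ng/µL mRNA) and recorded by TEVC in pH 7.4 HEPES buffer containing flufenamic acid. Deactivation followed 100 µM ATP or 100 µM BzATP. τ is the time to 63% return to baseline after washout, from a one- or two-phase decay fit. Triplicate over first to third applications per oocyte; mean ± SD.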
# rP2X7-R125A/Q143A = target: T4, rP2X7-R125A/Q143A (Rattus norvegicus, UniProt Q64663, Q143A/R125A); experiment: TEVC dose response; conditions: read-out: EC50 (apparent affinity), mean ± SD, triplicate
# T4 sequence (Q64663 1-595 R125A/Q143A): T1 sequence (Q64663 1-595 R125A/Q143A/I214A) with A214I
# Outline: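 TEVC was run on Xenopus oocytes ~20 h after injection of wild-type or mutant rP2X7 mRNA, in pH 7.4 HEPES buffer with 0.1 mM flufenamic acid. Receptors were facilitated at 100 µM before recording. Dilution series: ATP 1.5 mM–2 µM (7 points), BzATP 300–0.14 µM (8 points). Responses were normalized to the largest concentration, fitted by nonlinear regression for EC50, and averaged across triplicates (mean ± SD).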
Compound,"efficacy (agonist character, current amplitude) [1]","efficacy (agonist character, current amplitude) (wild-type rP2X7)",deactivation lifetime τ (rP2X7-R125A/Q143A/I214A) [s],EC50 (rP2X7-R125A/Q143A) [µM]
Nc1ncnc2c1ncn2[C@@H]1O[C@H](COP(=O)(O)OP(=O)(O)OP(=O)(O)O)[C@@H](O)[C@H]1O [ATP],equivalent agonists in terms of efficacy; also recorded: equal current amplitudes,partial agonist,2.4 ± 0.8,114 ± 30
BzATP,equivalent agonists in terms of efficacy; also recorded: equal current amplitudes,full agonist; also recorded: greater inward current than ATP,3.7 ± 0.7,18 ± 4
